From ChEMBL document CHEMBL1221337, “The unsaturated acyclic nucleoside analogues bearing a sterically constrained (Z)-4'-benzamido-2'-butenyl moiety: Synthesis, X-ray crystal structure study, cytostatic and antiviral activity evaluations” (Bioorg Med Chem, 2010)
The source made the active and inactive calls. The rule behind the calls is not given here.

Experiments:
Coxsackievirus B4 [1] = test: Antiviral activity against Coxsackievirus B4 infected in human HeLa cells assessed as inhibition of virus-induced cytopathicity; assay type: functional, organism-based
Procedure, shortened: (§1)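 Confluent cell monolayers in 96-well plates were inoculated with 100 CCID50 of virus. After 1 h adsorption, residual virus was removed. Cultures were then incubated with test compound at varying concentrations (200, 40, 8... µM). Viral cytopathicity was scored once it reached completion in untreated infected controls. Host cells: HEL for HSV-1 KOS and HSV-2 G; Vero for the Vero lines; HeLa for the HeLa lines.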

[2] = system: Mammalian orthoreovirus 1; test: Antiviral activity against Reovirus 1 infected in Vero cells assessed as inhibition of virus-induced cytopathicity; assay type: functional, organism-based; procedure, shortened: as §1
[3] = Cytotoxicity against human WI38 cells after 72 hrs by MTT assay; assay type: cell-based; conditions: WI-38, 72 h
Procedure, shortened: (§2)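 Adherent cells were plated at 3000–6000 cells/well on day 0, according to doubling time. Compound was added as five 10-fold dilutions (1 × 10⁻⁸–1 × 10⁻⁴ M), with DMSO ≤0.1%, and incubated 72 h. Read-out was MTT absorbance converted to percentage growth versus untreated wells on the same plate. IC50 was obtained by linear regression between bracketing concentrations; the highest concentration was reported as ">" if not reached. Quadruplicates, three experiments.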

HEL = test: Cytotoxicity against HEL cells assessed as cell viability after 3 days by coulter counting; assay type: cell-based; conditions: human, 72 h
Procedure, shortened: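 HEL cells were seeded at 5 × 10³ cells/well and allowed to proliferate 24 h. Medium with test compound at different concentrations was then added, and cells were incubated 3 days at 37 °C. Cell number was counted by Coulter counter. CC50 (50% reduction in cell number versus untreated controls) was read from plots of cell number (% of control) against concentration.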

SK-BR-3 = test: Cytotoxicity against human SK-BR-3 cells after 72 hrs by MTT assay; assay type: functional, cell-based; conditions: SK-BR-3, 72 h; procedure, shortened: as §2
Sindbis virus = test: Antiviral activity against Sindbis virus infected in Vero cells assessed as inhibition of virus-induced cytopathicity; assay type: functional, organism-based; procedure, shortened: as §1
[4] = system: Vesicular stomatitis virus; test: Antiviral activity against Vesicular stomatitis virus infected in HEL cells assessed as inhibition of virus-induced cytopathicity; assay type: functional, organism-based
[5] = system: Respiratory syncytial virus; test: Antiviral activity against Respiratory syncytial virus infected in human HeLa cells assessed as inhibition of virus-induced cytopathicity; assay type: functional, organism-based; procedure, shortened: as §1
Human alphaherpesvirus 1 = test: Antiviral activity against HSV1 KOS infected in HEL cells assessed as inhibition of virus-induced cytopathicity; assay type: functional, organism-based; procedure, shortened: as §1
Coxsackievirus B4 [6] = test: Antiviral activity against Coxsackievirus B4 infected in Vero cells assessed as inhibition of virus-induced cytopathicity; assay type: functional, organism-based; procedure, shortened: as §1
Punta Toro virus = test: Antiviral activity against Punta Toro virus infected in Vero cells assessed as inhibition of virus-induced cytopathicity; assay type: functional, organism-based; procedure, shortened: as §1
Human alphaherpesvirus 2 = test: Antiviral activity against HSV2 G infected in HEL cells assessed as inhibition of virus-induced cytopathicity; assay type: functional, organism-based; conditions: strain G; procedure, shortened: as §1
Human respirovirus 3 = test: Antiviral activity against Parainfluenza 3 infected in Vero cells assessed as inhibition of virus-induced cytopathicity; assay type: functional, organism-based; procedure, shortened: as §1
Influenza B virus = test: Antiviral activity against influenza B virus infected in MDCK cells assessed as inhibition of virus-induced cytopathicity; assay type: functional, organism-based
Procedure, shortened: (§3)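 MDCK cells, nearly confluent in microtiter plates, were infected with 100 CCID50 per well. After 1 h adsorption, the inoculum was washed off. Cells were incubated with graded compound concentrations (200, 40, 8…). Cytopathicity was recorded at completion in untreated infected controls.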

MCF7 = test: Cytotoxicity against human MCF7 cells after 72 hrs by MTT assay; assay type: functional, cell-based; conditions: MCF7, 72 h; procedure, shortened: as §2
HeLa [7] = test: Cytotoxicity against human HeLa cells assessed as cell viability after 3 days by coulter counting; assay type: cell-based; conditions: 72 h
Vero = test: Cytotoxicity against african green monkey Vero cells assessed as cell viability after 3 days by coulter counting; assay type: cell-based; conditions: chlorocebus sabaeus, 72 h
MDCK = test: Cytotoxicity against MDCK cells assessed as cell viability after 3 days by coulter counting; assay type: cell-based, Canis lupus familiaris; conditions: dog, 72 h
SW-620 = test: Cytotoxicity against human SW620 cells after 72 hrs by MTT assay; assay type: functional, cell-based; conditions: SW-620, 72 h; procedure, shortened: as §2
MIA PaCa-2 = test: Cytotoxicity against human MIAPaCa2 cells after 72 hrs by MTT assay; assay type: functional, cell-based; conditions: MIA PaCa-2, 72 h; procedure, shortened: as §2
Influenza A virus = test: Antiviral activity against influenza A virus H1N1; H3N2 infected in MDCK cells assessed as inhibition of virus-induced cytopathicity; assay type: functional, organism-based; procedure, shortened: as §3
HEp-2 = test: Cytotoxicity against human Hep2 cells after 72 hrs by MTT assay; assay type: functional, cell-based; conditions: HEp-2, 72 h; procedure, shortened: as §2
HeLa [8] = test: Cytotoxicity against human HeLa cells after 72 hrs by MTT assay; assay type: functional, cell-based; procedure, shortened: as §2
[9] = system: Vesicular stomatitis virus; test: Antiviral activity against Vesicular stomatitis virus infected in human HeLa cells assessed as inhibition of virus-induced cytopathicity; assay type: functional, organism-based
Procedure, shortened: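 Confluent HeLa cultures were infected with 100 CCID50 of virus. Unadsorbed virus was removed after 1 h, and compound was added at serial concentrations (200, 40, 8…). Viral cytopathic effect was read when untreated virus-infected control wells reached full cytopathicity.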

Vaccinia virus = test: Antiviral activity against Vaccinia virus infected in HEL cells assessed as inhibition of virus-induced cytopathicity; assay type: functional, organism-based; conditions: Orthopoxvirus vaccinia

Row | SMILES | inhibition (Coxsackievirus B4 [1]) | inhibition [2] | IC50 [3] | Activity (HEL) | IC50 (SK-BR-3) | inhibition (Sindbis virus) | inhibition [4] | inhibition [5] | inhibition (Human alphaherpesvirus 1) | inhibition (Coxsackievirus B4 [6]) | inhibition (Punta Toro virus) | inhibition (Human alphaherpesvirus 2) | inhibition (Human respirovirus 3) | inhibition (Influenza B virus) | IC50 (MCF7) | Activity (HeLa [7]) | Activity (Vero) | Activity (MDCK) | IC50 (SW-620) | IC50 (MIA PaCa-2) | other results
1 | Cc1cn(C/C=C\CNC(=O)c2ccccc2)c(=O)[nH]c1=O | inactive | inactive | 4.3 µM | Non-toxic | > 100 µM | inactive | inactive | inactive | inactive | inactive | inactive | inactive | inactive | inactive | > 100 µM | Non-toxic | Non-toxic | Non-toxic | > 100 µM | > 100 µM | inhibition (Influenza A virus): inactive; IC50 (HEp-2): > 100 µM; IC50 (HeLa [8]): > 100 µM; inhibition [9]: inactive; inhibition (Vaccinia virus): inactive
2 | Cc1cn(C/C=C\CNC(=O)c2ccc(F)cc2)c(=O)[nH]c1=O | inactive | inactive | 0.1 µM | Non-toxic | > 100 µM | inactive | inactive | inactive | inactive | inactive | inactive | inactive | inactive | inactive | 24.1 µM | Non-toxic | Non-toxic | Non-toxic | > 100 µM | > 100 µM | inhibition (Influenza A virus): inactive; IC50 (HEp-2): > 100 µM; IC50 (HeLa [8]): > 100 µM; inhibition [9]: inactive; inhibition (Vaccinia virus): inactive
3 | O=C(NC/C=C\Cn1cc(C(F)(F)F)c(=O)[nH]c1=O)c1ccccc1 | inactive | inactive | > 100 µM | Non-toxic | > 100 µM | inactive | inactive | inactive | inactive | inactive | inactive | inactive | inactive | inactive | > 100 µM | Non-toxic | Non-toxic | Non-toxic | > 100 µM | > 100 µM | inhibition (Influenza A virus): inactive; IC50 (HEp-2): > 100 µM; IC50 (HeLa [8]): > 100 µM; inhibition [9]: inactive; inhibition (Vaccinia virus): inactive
4 | Nc1ncnc2c1ncn2C/C=C\CNC(=O)c1ccccc1 | inactive | inactive | > 100 µM | Non-toxic | > 100 µM | inactive | inactive | inactive | inactive | inactive | inactive | inactive | inactive | inactive | > 100 µM | Non-toxic | Non-toxic | Non-toxic | > 100 µM | > 100 µM | inhibition (Influenza A virus): inactive; IC50 (HEp-2): > 100 µM; IC50 (HeLa [8]): > 100 µM; inhibition [9]: inactive; inhibition (Vaccinia virus): inactive
5 | O=C(NC/C=C\Cn1cc(F)c(=O)[nH]c1=O)c1ccccc1 | inactive | inactive | > 100 µM | Non-toxic | > 100 µM | inactive | inactive | inactive | inactive | inactive | inactive | inactive | inactive | inactive | > 100 µM | Non-toxic | Non-toxic | Non-toxic | > 100 µM | > 100 µM | inhibition (Influenza A virus): inactive; IC50 (HEp-2): 87.5 µM; IC50 (HeLa [8]): > 100 µM; inhibition [9]: inactive; inhibition (Vaccinia virus): inactive
6 | O=C(NC/C=C\Cn1ccc(=O)[nH]c1=O)c1ccccc1 | inactive | inactive | 6.6 µM | Non-toxic | > 100 µM | inactive | inactive | inactive | inactive | inactive | inactive | inactive | inactive | inactive | > 100 µM | Non-toxic | Non-toxic | Non-toxic | > 100 µM | > 100 µM | inhibition (Influenza A virus): inactive; IC50 (HEp-2): > 100 µM; IC50 (HeLa [8]): 4.9 µM; inhibition [9]: inactive; inhibition (Vaccinia virus): inactive
7 | Nc1nc(=O)n(C/C=C\CNC(=O)c2ccc(F)cc2)cc1F | inactive | inactive | > 100 µM | Non-toxic | > 100 µM | inactive | inactive | inactive | inactive | inactive | inactive | inactive | inactive | inactive | > 100 µM | Non-toxic | Non-toxic | Non-toxic | > 100 µM | > 100 µM | inhibition (Influenza A virus): inactive; IC50 (HEp-2): 32.1 µM; IC50 (HeLa [8]): > 100 µM; inhibition [9]: inactive; inhibition (Vaccinia virus): inactive
8 | Nc1nc(=O)n(C/C=C\CNC(=O)c2ccccc2)cc1F | inactive | inactive | 50.2 µM | Non-toxic | > 100 µM | inactive | inactive | inactive | inactive | inactive | inactive | inactive | inactive | inactive | 34.4 µM | Non-toxic | Non-toxic | Non-toxic | > 100 µM | > 100 µM | inhibition (Influenza A virus): inactive; IC50 (HEp-2): > 100 µM; IC50 (HeLa [8]): 71.9 µM; inhibition [9]: inactive; inhibition (Vaccinia virus): inactive
